Reference: ChEMBL document CHEMBL1806443, “Novel imidazo[4,5-b]pyridine and triaza-benzo[c]fluorene derivatives: synthesis, antiproliferative activity and DNA binding studies” (Eur J Med Chem, 2011)
Active and inactive are the calls of the source. The calls are words filed in the database; no cut-off is given here.

Key:
MIA PaCa-2 [1] = assay: Cytostatic activity against human MIAPaCa2 cells at 1 to 10 uM after 72 hrs by MTT assay; assay type: functional, cell-based
How it was run: (§1)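 Monolayers in DMEM with 10% FBS, 2 mM L-glutamine, penicillin and streptomycin (37 °C, 5% CO2) were seeded at 3000–6000 cells/well on day 0. Five 10-fold dilutions (0.01–100 µM) were added, followed by 72-h incubation and MTT read-out. Absorbances were converted to percentage growth by the NIH formulae. Each point was run in quadruplicate in three experiments; ANOVA with Tukey test.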

HeLa [2] = assay: Antiproliferative activity against human HeLa cells after 72 hrs by MTT assay; assay type: functional, cell-based; conditions: Homo sapiens, HeLa, 72 h
How it was run: (§2)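 Monolayer cells in DMEM with 10% FBS, 2 mM L-glutamine, penicillin and streptomycin at 37 °C, 5% CO2. Seeded at 3000-6000 cells/well by doubling time on day 0. Five 10-fold dilutions (0.01–100 µM) were added and incubated 72 h. MTT read-out, converted to percentage growth. IC50 by linear regression between bracketing concentrations. Quadruplicate points, three independent experiments, ANOVA/Tukey p<0.05.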

Nucleic Acid [3] = assay: Binding affinity to calf thymus DNA assessed as appearance of weak positive CD band at compound to DNA ratio of > 0.3 and 350 to 400 nm wavelength by circular dichroism spectroscopy; assay type: nucleic-acid assay; conditions: Bos taurus
How it was run: (§3)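 CD spectra of ct-DNA (1.0 × 10^-5 mol dm^-3, as phosphate) titrated with compound at 25 °C. Sodium cacodylate buffer pH 7.0, I = 0.05 mol dm^-3, 1 cm quartz cuvette. DNA band (~274–275 nm) and induced bands above 300 nm followed versus r = [compound]/[ct-DNA].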

MCF7 [4] = assay: Antiproliferative activity against human MCF7 cells after 72 hrs by MTT assay; assay type: functional, cell-based; conditions: Homo sapiens, MCF7, 72 h; how it was run: as §2
Nucleic Acid [5] = assay: Binding affinity to calf thymus DNA assessed as change in melting temperature at compound to polynucleotide ratio of 0.1 by UV-VIS spectroscopic analysis; assay type: nucleic-acid assay; conditions: Bos taurus
How it was run: (§4)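 ct-DNA alone or with compound at set r = [compound]/[polynucleotide], in cacodylate buffer pH 7.0, I = 0.05 mol dm^-3. Absorbance at 260 nm followed against temperature, ligand absorbance subtracted, curves normalized. Tm is the transition midpoint, from the first-derivative maximum or by tangent method. ΔTm = Tm(complex) − Tm(free DNA), mean of ≥2 runs, error ±0.5 °C.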

WI-38 [6] = assay: Antiproliferative activity against human WI38 cells after 72 hrs by MTT assay; assay type: cell-based; conditions: Homo sapiens, WI-38, 72 h; how it was run: as §2
Nucleic Acid [7] = assay: Binding affinity to calf thymus DNA assessed as hypochromic changes at 327 nm wavelength by UV-Vis spectrophotometric titrations; assay type: nucleic-acid assay; conditions: Bos taurus
How it was run: (§5)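 UV/Vis titration: aliquots of ct-DNA (concentration as phosphate) added to compound solution in sodium cacodylate buffer pH 7.0, I = 0.05 mol dm^-3, 1 cm quartz cuvettes. Hypochromism followed at band maxima. Compound absorbance linear up to 2.0 × 10^-5 mol dm^-3. Binding data fitted by the Scatchard equation.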

MCF7 [8] = assay: Cytostatic activity against human MCF7 cells at 1 to 10 uM after 72 hrs by MTT assay; assay type: functional, cell-based; how it was run: as §1
Nucleic Acid [9] = assay: Binding affinity to calf thymus DNA assessed as appearance of weak, negative CD band at 325 nm wavelength by circular dichroism spectroscopy; assay type: nucleic-acid assay; conditions: Bos taurus; how it was run: as §3
Nucleic Acid [10] = assay: Binding affinity to calf thymus DNA assessed as change in melting temperature at compound to polynucleotide ratio of 0.5 by UV-VIS spectroscopic analysis; assay type: nucleic-acid assay; conditions: Bos taurus; how it was run: as §4
SW-620 [11] = assay: Antiproliferative activity against human SW620 cells after 72 hrs by MTT assay; assay type: functional, cell-based; conditions: Homo sapiens, SW-620, 72 h; how it was run: as §2
SK-BR-3 [12] = assay: Antiproliferative activity against human SKBR3 cells after 72 hrs by MTT assay; assay type: functional, cell-based; conditions: Homo sapiens, SK-BR-3, 72 h; how it was run: as §2
Nucleic Acid [13] = assay: Binding affinity to calf thymus DNA assessed as change in melting temperature at compound to polynucleotide ratio of 0.3 by UV-VIS spectroscopic analysis; assay type: nucleic-acid assay; conditions: Bos taurus; how it was run: as §4
HEp-2 [14] = assay: Cytostatic activity against human Hep2 cells at 1 to 10 uM after 72 hrs by MTT assay; assay type: functional, cell-based; how it was run: as §1
SK-BR-3 [15] = assay: Cytostatic activity against human SKBR3 cells at 1 to 10 uM after 72 hrs by MTT assay; assay type: functional, cell-based; how it was run: as §1
Nucleic Acid [16] = assay: Binding affinity to calf thymus DNA assessed as change in melting temperature at compound to polynucleotide ratio of 0.2 by UV-VIS spectroscopic analysis; assay type: nucleic-acid assay; conditions: Bos taurus; how it was run: as §4
Nucleic Acid [17] = assay: Binding affinity to calf thymus DNA assessed as hypochromic changes at 360 nm wavelength by UV-Vis spectrophotometric titrations; assay type: nucleic-acid assay; conditions: Bos taurus; how it was run: as §5
HEp-2 [18] = assay: Antiproliferative activity against human Hep2 cells after 72 hrs by MTT assay; assay type: functional, cell-based; conditions: Homo sapiens, HEp-2, 72 h; how it was run: as §2
HeLa [19] = assay: Cytostatic activity against human HeLa cells at 1 to 10 uM after 72 hrs by MTT assay; assay type: functional, cell-based; how it was run: as §1
Nucleic Acid [20] = assay: Binding affinity to calf thymus DNA assessed as hypochromic changes at 342 nm wavelength by UV-Vis spectrophotometric titrations; assay type: nucleic-acid assay; conditions: Bos taurus; how it was run: as §5
SW-620 [21] = assay: Cytostatic activity against human SW620 cells at 1 to 10 uM after 72 hrs by MTT assay; assay type: functional, cell-based; how it was run: as §1
Nucleic Acid [22] = assay: Binding affinity to calf thymus DNA assessed as fluorescence quenching at compound to DNA ratio of 0.20 by fluorimetric titrations; assay type: nucleic-acid assay; conditions: Bos taurus
How it was run: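 Fluorimetric titration: portions of ct-DNA (sonicated, filtered, concentration as phosphate) added to compound in cacodylate buffer pH 7.0, I = 0.05 mol dm^-3. Emission 350–600 nm, sample absorbance <0.05 at excitation, mostly DNA excess (r < 0.1). Ks and n = [bound compound]/[DNA phosphate] by non-linear least-squares Scatchard fitting.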

WI-38 [23] = assay: Cytostatic activity against human WI38 cells at 1 to 10 uM after 72 hrs by MTT assay; assay type: ADME, cell-based; conditions: wi-38, 72 h; how it was run: as §1
MIA PaCa-2 [24] = assay: Antiproliferative activity against human MIAPaCa2 cells after 72 hrs by MTT assay; assay type: functional, cell-based; conditions: Homo sapiens, MIA PaCa-2, 72 h; how it was run: as §2

Compound: C[n+]1cccc2c1nc1ccc3ccccc3n12.[I-]
- Activity (MIA PaCa-2 [1]): Active
- IC50 (HeLa [2]): 7.52 µM
- Activity (Nucleic Acid [3]): Active
- IC50 (MCF7 [4]): 7.56 µM
- ΔTm (Nucleic Acid [5]): 1.6 °C
- IC50 (WI-38 [6]): 6.27 µM
- Activity (Nucleic Acid [7]): 28%
- Activity (MCF7 [8]): Active
- Activity (Nucleic Acid [9]): Active
- ΔTm (Nucleic Acid [10]): 6.1 °C
- IC50 (SW-620 [11]): 14.8 µM
- IC50 (SK-BR-3 [12]): 3.51 µM
- ΔTm (Nucleic Acid [13]): 4.25 °C
- Activity (HEp-2 [14]): Active
- Activity (SK-BR-3 [15]): Active
- ΔTm (Nucleic Acid [16]): 2.6 °C
- Activity (Nucleic Acid [17]): 38%
- IC50 (HEp-2 [18]): 13.2 µM
- Activity (HeLa [19]): Active
- Activity (Nucleic Acid [20]): 37%
- Activity (SW-620 [21]): Active
- log Ks (Nucleic Acid [22]): 4.9
- Activity (WI-38 [23]): Toxic
- IC50 (MIA PaCa-2 [24]): 8.56 µM
